Measured values taken from ChEMBL document CHEMBL1155359 (Bioorg Med Chem Lett, 2009).

How the values were obtained:
[1] = target: hERG (KCNH2) (Homo sapiens, UniProt Q12809); experiment: (§1) Inhibition of human ERG in L929 cells at 10 uM by whole cell patch-clamp assay; settings: human
[2] = target: Histamine H1 receptor (Homo sapiens, UniProt P35367); experiment: Displacement of [3H]pyrilamine from human recombinant histamine H1 receptor expressed in CHO cell by Betaplate scintillation counting; type: cell-based
[3] = target: T1, Voltage-gated inwardly rectifying potassium channel KCNH2 (Homo sapiens, UniProt Q12809); experiment: as §1
[4] = test system: Cavia porcellus; experiment: Cardiovascular toxicity in Hartley guinea pig assessed as QTc prolongation at 50 mg/kg, iv after 30 mins by ECG; type: organism-based; set-up: dose 50 mg/kg, route intravenous; settings: in vivo, 0.5 h
[5] = test system: Cavia porcellus; experiment: Cardiovascular toxicity in iv dosed Hartley guinea pig QTc prolongation after 30 mins by ECG; type: organism-based; settings: in vivo, 0.5 h
Outline: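 Guinea pig in vivo QTc test; potency is reported as the minimum effective dose (MED) in mg/kg.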

[6] = test system: Cavia porcellus; experiment: Antihistamine activity in iv dosed Hartley guinea pig assessed as inhibition of histamine-induced bronchoconstriction pretreated before histamine challenge; type: functional
Outline: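 Guinea pig in vivo antihistamine test; potency is reported as an ED50 in mg/kg.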

[7] = target: T1, Voltage-gated inwardly rectifying potassium channel KCNH2; experiment: Inhibition of human ERG in L929 cells by whole cell patch-clamp assay
[8] = test system: Cavia porcellus; experiment: Cardiovascular toxicity in Hartley guinea pig assessed as QTc prolongation at 100 mg/kg, iv after 30 mins by ECG; type: organism-based; set-up: dose 100 mg/kg, route intravenous; settings: in vivo, 0.5 h
[9] = L929 cells expressing human ERG

Chain of hERG (KCNH2) (Q12809 whole entry): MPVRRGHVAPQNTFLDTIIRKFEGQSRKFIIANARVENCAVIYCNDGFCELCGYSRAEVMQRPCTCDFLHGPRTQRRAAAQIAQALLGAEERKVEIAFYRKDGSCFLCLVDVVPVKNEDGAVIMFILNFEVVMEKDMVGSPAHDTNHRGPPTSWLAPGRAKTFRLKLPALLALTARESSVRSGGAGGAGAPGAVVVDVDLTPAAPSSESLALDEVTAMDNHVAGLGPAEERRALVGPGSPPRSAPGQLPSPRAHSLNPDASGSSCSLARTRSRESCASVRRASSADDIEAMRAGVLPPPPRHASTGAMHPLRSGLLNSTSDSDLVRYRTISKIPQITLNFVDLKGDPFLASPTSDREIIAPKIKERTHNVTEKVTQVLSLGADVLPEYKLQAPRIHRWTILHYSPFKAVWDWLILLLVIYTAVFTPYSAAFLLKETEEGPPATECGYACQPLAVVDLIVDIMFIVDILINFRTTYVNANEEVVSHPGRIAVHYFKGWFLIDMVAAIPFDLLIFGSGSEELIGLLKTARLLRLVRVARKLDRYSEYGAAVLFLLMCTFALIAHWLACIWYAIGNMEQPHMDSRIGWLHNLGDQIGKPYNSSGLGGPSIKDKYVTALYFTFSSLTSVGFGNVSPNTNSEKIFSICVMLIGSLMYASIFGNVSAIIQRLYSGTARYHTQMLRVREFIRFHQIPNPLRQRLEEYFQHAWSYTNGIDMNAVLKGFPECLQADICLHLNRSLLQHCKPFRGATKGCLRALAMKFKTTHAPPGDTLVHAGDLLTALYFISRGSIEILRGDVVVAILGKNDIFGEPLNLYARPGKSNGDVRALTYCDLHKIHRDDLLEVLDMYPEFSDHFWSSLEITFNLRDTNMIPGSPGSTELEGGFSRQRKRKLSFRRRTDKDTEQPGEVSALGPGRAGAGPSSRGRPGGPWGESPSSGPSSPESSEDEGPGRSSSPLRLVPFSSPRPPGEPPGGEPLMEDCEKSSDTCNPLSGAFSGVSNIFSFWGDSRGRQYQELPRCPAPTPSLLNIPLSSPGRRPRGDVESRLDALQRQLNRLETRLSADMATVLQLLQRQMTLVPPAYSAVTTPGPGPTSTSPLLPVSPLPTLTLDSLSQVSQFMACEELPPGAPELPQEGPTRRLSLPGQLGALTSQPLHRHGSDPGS
Chain of Histamine H1 receptor (P35367 whole entry): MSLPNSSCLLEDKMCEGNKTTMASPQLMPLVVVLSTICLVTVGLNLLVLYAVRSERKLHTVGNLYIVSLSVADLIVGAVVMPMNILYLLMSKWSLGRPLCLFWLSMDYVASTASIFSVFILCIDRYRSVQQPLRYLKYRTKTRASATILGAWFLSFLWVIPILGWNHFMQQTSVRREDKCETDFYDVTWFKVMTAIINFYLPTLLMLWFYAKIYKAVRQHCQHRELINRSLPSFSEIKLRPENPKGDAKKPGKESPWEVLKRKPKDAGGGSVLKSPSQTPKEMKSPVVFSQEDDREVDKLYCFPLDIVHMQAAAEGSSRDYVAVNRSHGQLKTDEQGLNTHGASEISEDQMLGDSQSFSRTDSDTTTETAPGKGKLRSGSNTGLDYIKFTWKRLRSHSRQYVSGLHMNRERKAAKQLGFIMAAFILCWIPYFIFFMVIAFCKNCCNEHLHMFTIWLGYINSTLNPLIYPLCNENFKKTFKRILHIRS
T1 sequence (Q12809 whole entry): as the sequence (Q12809 whole entry) above

Row | SMILES | inhibition at 10 µM [1, 9] | Ki ([2]; read-out: Ki) | other results
1 | Cc1ccc(CCCCN2CCC(CO)CC2)cc1 | 54% | – | Ki ([2]; cho): Not Active
2 | OC(c1ccccc1)(c1ccccc1)C1CCNCC1 [AZACYCLONOL] | – | 659 nM | –
3 | Cc1ccc(CCCC(=O)N2CCC(C(O)(c3ccccc3)c3ccccc3)CC2)cc1 | 11% | – | Ki ([2]; cho): Not Active
4 | Cc1ccc(CN2CCC(C(O)(c3ccccc3)c3ccccc3)CC2)cc1 | 100% | 16 nM | –
5 | Cc1ccc(CCCN2CCC(C(O)(c3ccccc3)c3ccccc3)CC2)cc1 | – | 155 nM | –
6 | Cc1ccc(CCCCN2CCC(C(O)c3ccccc3)CC2)cc1 (stereo not given) | 97% | 121 nM | –
7 | O=C(O)c1ccc(CCCCN2CCC(C(O)(c3ccccc3)c3ccccc3)CC2)cc1 | – | 203 nM | IC50 [3]: 11000 nM; inhibition at 10 µM ([1]; l929): 56%; MED [4]: > 50 mg/kg; MED [5]: Not Active; ED50 [6]: 0.1 mg/kg; IC50 [7]: 11000 nM
8 | Cc1ccc(CCCCC2CCC(C(O)(c3ccccc3)c3ccccc3)CC2)cc1 (stereo not given) | 35% | – | Ki ([2]; cho): Not Active
9 | COC(=O)c1ccc(CCCCN2CCC(C(O)(c3ccccc3)c3ccccc3)CC2)cc1 | 100% | 20 nM | –
10 | CC(C)(C(=O)O)c1ccc(C(O)CCCN2CCC(C(O)(c3ccccc3)c3ccccc3)CC2)cc1 (racemic) [FEXOFENADINE] | – | – | MED [5]: Not Active; ED50 [6]: 0.08 mg/kg; MED [8]: > 100 mg/kg
11 | Cc1ccc(CCCCN2CCCCC2)cc1 | 71% | 3200 nM | –
12 | Cc1ccc(CCCCN2CCC(C(O)(c3ccccc3)c3ccccc3)CC2)cc1 | – | 39 nM | MED [5]: 0.1 mg/kg; ED50 [6]: 0.9 mg/kg
13 | CC1CCC(CCCCN2CCC(C(O)(c3ccccc3)c3ccccc3)CC2)CC1 (stereo not given) | 85% | 61 nM | –
14 | CC(C)(C)c1ccc(C(O)CCCN2CCC(C(O)(c3ccccc3)c3ccccc3)CC2)cc1 (racemic) [TERFENADINE] | – | – | MED [5]: 0.03 mg/kg; ED50 [6]: 0.8 mg/kg
15 | Cc1ccc(CCN2CCC(C(O)(c3ccccc3)c3ccccc3)CC2)cc1 | 100% | 64 nM | –
